Results as given in ChEMBL document CHEMBL5380801, “Development of Substituted Phenyl Dihydrouracil as the Novel Achiral Cereblon Ligands for Targeted Protein Degradation” (J Med Chem, 2023).
Calls of active or inactive are those of the source. No cut-off for these calls is given here.

Tests used:
[1] = molecular target: Protein cereblon/DNA damage-binding protein 1 (Homo sapiens, UniProt Q96SW2); assay: Binding affinity to recombinant human CRBN/DDB1 assessed as dissociation constant incubated for 20 mins by fluorescence polarization assay; type: protein assay
[2] = Stability in human liver microsomes assessed as parent compound remaining measured after 0.5 hrs in presence of NADPH by LC-MS/MS analysis; type: ADME, Microsome; conditions: read-out: Stability
In short: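 Human liver microsome incubation; percent parent remaining reported after 0.5 h.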

[3] = Stability in human plasma assessed as parent compound remaining measured after 4 hrs in presence of NADPH by LC-MS/MS analysis; type: ADME, cell-free; conditions: read-out: Stability
In short: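 Human plasma incubation; percent parent remaining reported after 4.0 h.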

[4] = Stability of the compound in HCl solution at pH 1.0 assessed as parent compound remaining at 100 uM measured after 24 hrs by HPLC analysis; type: physicochemical; conditions: read-out: Stability
In short: (§1)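 Incubated in buffer at the stated pH at 37 °C; percent parent remaining after 24 h. Ring-opening hydrolysis of the glutarimide or dihydrouracil monitored.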

[5] = Stability of the compound in potassium phosphate buffer at pH 7.4 assessed as parent compound remaining at 100 uM measured after 24 hrs by HPLC analysis; type: physicochemical; conditions: read-out: Stability; in short: as §1
[6] = Stability of the compound in bicine buffer at pH 8.8 assessed as parent compound remaining at 100 uM measured after 2 hrs by HPLC analysis; type: physicochemical; conditions: read-out: Stability
In short: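 Incubated in pH 8.8 buffer; percent parent remaining reported after 2 h.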

[7] = molecular target: Cereblon/Ikaros (Homo sapiens) (UniProt Q96SW2+Q13422); assay: Protac activity at CRBN/IKZF1 in human MV4-11 cells assessed as induction of IKZF1 degradation at 1 to 10 uM measured after 24 hrs by Western blot analysis; type: cell-based; conditions: dose 1-10 µM
[8] = molecular target: Protein cereblon/Zinc finger protein Aiolos (Homo sapiens) (UniProt Q96SW2+Q9UKT9); assay: Protac activity at CRBN/IKZF3 in human MV4-11 cells assessed as induction of IKZF3 degradation at 1 to 10 uM measured after 24 hrs by Western blot analysis; type: cell-based; conditions: dose 1-10 µM
[9] = molecular target: Protein cereblon/Eukaryotic peptide chain release factor GTP-binding subunit ERF3A (Homo sapiens) (UniProt Q96SW2+P15170); assay: Protac activity at CRBN/GSPT1 in human MV4-11 cells assessed as induction of GSPT1 degradation at 1 to 10 uM measured after 24 hrs by Western blot analysis; type: cell-based; conditions: dose 1-10 µM
[10] = Stability of the compound in bicine buffer at pH 8.8 assessed as parent compound remaining at 100 uM measured after 24 hrs by HPLC analysis; type: physicochemical; conditions: read-out: Stability; in short: as §1
MV4-11 [11] = assay: Antiproliferative activity at human MV4-11 cells assessed as reduction in cell viability at upto 100 uM measured after 72 hrs by Alamar blue dye based analysis; type: functional
In short: (§2)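 MV4;11 cells (RPMI1640, 10% FBS, 1% Pen/Strep, 37 °C, 5% CO2, used within 20 passages) seeded at 5000–10000 cells/well, then given DMSO or compound at the indicated doses for 72 h. AlamarBlue then added; fluorescence read at ex 530–560 nm, em 590 nm. Signal normalized to DMSO-treated cells; IC50 calculated.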

[12] = molecular target: Protein cereblon/Bromodomain-containing protein 4 (Homo sapiens) (UniProt O60885+Q96SW2); assay: Protac activity at CRBN/BRD4 in human MV4-11 cells assessed as degradation of BRD4 at 0.01 to 1 uM incubated for 24 hrs; type: cell-based; conditions: dose 0.01-1 µM
MV4-11 [13] = assay: Induction of apoptosis in human MV4-11 cells assessed as caspase 3 cleavage at 0.01 to 10 nM; type: functional, cell-based; conditions: MV4-11, dose upper 10.0 µM, in the assay text read “0.01 to 10 uM” for “0.01 to 10 nM”
In short: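 MV4;11 cells treated with the indicated concentrations for 24 h, or for the indicated times. […] Blocked in 5% BSA/TBST; anti-caspase 3 and anti-β-actin overnight in the cold, HRP secondary 1 h at room temperature; ECL detection of full-length and cleaved caspase 3.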

MV4-11 [14] = assay: Antiproliferative activity at human MV4-11 cells assessed as reduction in cell viability measured after 72 hrs by Alamar blue dye based analysis; type: functional; conditions: MV4-11, 72 h; in short: as §2
MV4-11 [15] = assay: Induction of cell cycle arrest in human MV4-11 cells assessed as accumulation of cells at G1 phase at 0.01 to 10 uM incubated for 48 hrs by PI staining based flow cytometry analysis; type: functional; conditions: dose 0.01-10 µM
In short: (§3)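 Cell-cycle distribution determined by flow cytometry (Attune) in MV4;11 cells seeded in 6-well plates and treated with the indicated concentrations for 48 h.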

MV4-11 [16] = assay: Induction of cell cycle arrest in human MV4-11 cells assessed as decrease in accumulation of cells at S phase at 0.01 to 10 uM incubated for 48 hrs by PI staining based flow cytometry analysis; type: functional; conditions: dose 0.01-10 µM; in short: as §3
MV4-11 [17] = assay: Induction of apoptosis in human MV4-11 cells assessed as viable cells at 10 uM measured after 48 hrs by Annexin V-FITC staining based flow cytometry (reference value: 98.7%); type: functional; conditions: read-out: Activity
MV4-11 [18] = assay: Induction of apoptosis in human MV4-11 cells assessed as viable cells at 1 uM measured after 48 hrs by Annexin V-FITC staining based flow cytometry (reference value: 98.7%); type: functional; conditions: read-out: Activity
MV4-11 [19] = assay: Induction of apoptosis in human MV4-11 cells assessed as viable cells at 0.1 uM measured after 48 hrs by Annexin V-FITC staining based flow cytometry (reference value: 98.7%); type: functional; conditions: read-out: Activity
MV4-11 [20] = assay: Induction of apoptosis in human MV4-11 cells assessed as viable cells at 0.01 uM measured after 48 hrs by Annexin V-FITC staining based flow cytometry (reference value: 98.7%); type: functional; conditions: read-out: Activity
MV4-11 [21] = assay: Induction of apoptosis in human MV4-11 cells assessed as early apoptotic cells at 10 uM measured after 48 hrs by Annexin V-FITC staining based flow cytometry (reference value: 0%); type: functional
MV4-11 [22] = assay: Induction of apoptosis in human MV4-11 cells assessed as early apoptotic cells at 1 uM measured after 48 hrs by Annexin V-FITC staining based flow cytometry (reference value: 0%); type: functional
MV4-11 [23] = assay: Induction of apoptosis in human MV4-11 cells assessed as early apoptotic cells at 0.1 uM measured after 48 hrs by Annexin V-FITC staining based flow cytometry (reference value: 0%); type: functional
MV4-11 [24] = assay: Induction of apoptosis in human MV4-11 cells assessed as early apoptotic cells at 0.01 uM measured after 48 hrs by Annexin V-FITC staining based flow cytometry (reference value: 0%); type: functional
MV4-11 [25] = assay: Induction of apoptosis in human MV4-11 cells assessed as late apoptotic cells at 10 uM measured after 48 hrs by Annexin V-FITC staining based flow cytometry (reference value: 0.42%); type: functional
MV4-11 [26] = assay: Induction of apoptosis in human MV4-11 cells assessed as late apoptotic cells at 1 uM measured after 48 hrs by Annexin V-FITC staining based flow cytometry (reference value: 0.42%); type: functional
MV4-11 [27] = assay: Induction of apoptosis in human MV4-11 cells assessed as late apoptotic cells at 0.1 uM measured after 48 hrs by Annexin V-FITC staining based flow cytometry (reference value: 0.42%); type: functional
MV4-11 [28] = assay: Induction of apoptosis in human MV4-11 cells assessed as late apoptotic cells at 0.01 uM measured after 48 hrs by Annexin V-FITC staining based flow cytometry (reference value: 0.42%); type: functional
MV4-11 [29] = assay: Induction of apoptosis in human MV4-11 cells assessed as necrotic cells at 10 uM measured after 48 hrs by Annexin V-FITC staining based flow cytometry (reference value: 0.86%); type: functional
MV4-11 [30] = assay: Induction of apoptosis in human MV4-11 cells assessed as necrotic cells at 1 uM measured after 48 hrs by Annexin V-FITC staining based flow cytometry (reference value: 0.86%); type: functional
MV4-11 [31] = assay: Induction of apoptosis in human MV4-11 cells assessed as necrotic cells at 0.1 uM measured after 48 hrs by Annexin V-FITC staining based flow cytometry (reference value: 0.86%); type: functional
MV4-11 [32] = assay: Induction of apoptosis in human MV4-11 cells assessed as necrotic cells at 0.01 uM measured after 48 hrs by Annexin V-FITC staining based flow cytometry (reference value: 0.86%); type: functional

Sequence of Protein cereblon/Eukaryotic peptide chain release factor GTP-binding subunit ERF3A (Homo sapiens) (P15170 whole entry, looked up): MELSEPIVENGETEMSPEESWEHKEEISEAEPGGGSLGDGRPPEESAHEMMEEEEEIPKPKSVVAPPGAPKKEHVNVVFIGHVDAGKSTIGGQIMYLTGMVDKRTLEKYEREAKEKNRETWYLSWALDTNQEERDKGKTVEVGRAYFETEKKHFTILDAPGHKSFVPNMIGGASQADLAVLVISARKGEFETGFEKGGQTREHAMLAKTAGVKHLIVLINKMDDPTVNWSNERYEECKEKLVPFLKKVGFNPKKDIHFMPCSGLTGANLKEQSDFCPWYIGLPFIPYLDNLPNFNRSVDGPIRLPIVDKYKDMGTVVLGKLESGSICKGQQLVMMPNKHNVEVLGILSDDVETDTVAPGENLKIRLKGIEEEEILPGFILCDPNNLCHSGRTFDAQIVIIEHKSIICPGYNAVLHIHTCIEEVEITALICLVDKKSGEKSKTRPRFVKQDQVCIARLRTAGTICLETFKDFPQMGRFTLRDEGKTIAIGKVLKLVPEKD
Sequence of Protein cereblon/Eukaryotic peptide chain release factor GTP-binding subunit ERF3A (Homo sapiens) (Q96SW2 whole entry, looked up): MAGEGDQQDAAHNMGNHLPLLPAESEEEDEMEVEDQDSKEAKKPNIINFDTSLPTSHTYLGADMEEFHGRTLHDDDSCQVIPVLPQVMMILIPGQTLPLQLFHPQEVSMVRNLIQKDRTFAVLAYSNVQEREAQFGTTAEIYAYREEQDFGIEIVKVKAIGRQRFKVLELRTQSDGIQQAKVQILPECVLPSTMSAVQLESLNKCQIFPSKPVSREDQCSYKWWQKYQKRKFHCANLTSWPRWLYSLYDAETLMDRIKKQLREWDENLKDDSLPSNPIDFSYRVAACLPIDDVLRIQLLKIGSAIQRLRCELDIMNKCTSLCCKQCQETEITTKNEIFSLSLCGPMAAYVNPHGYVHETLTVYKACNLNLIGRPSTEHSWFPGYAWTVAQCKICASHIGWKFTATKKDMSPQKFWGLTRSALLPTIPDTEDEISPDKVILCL
Sequence of Protein cereblon/DNA damage-binding protein 1 (Q96SW2 whole entry): as the sequence (Q96SW2 whole entry, looked up) above
Sequence of Protein cereblon/DNA damage-binding protein 1 (Q16531 whole entry, further chain): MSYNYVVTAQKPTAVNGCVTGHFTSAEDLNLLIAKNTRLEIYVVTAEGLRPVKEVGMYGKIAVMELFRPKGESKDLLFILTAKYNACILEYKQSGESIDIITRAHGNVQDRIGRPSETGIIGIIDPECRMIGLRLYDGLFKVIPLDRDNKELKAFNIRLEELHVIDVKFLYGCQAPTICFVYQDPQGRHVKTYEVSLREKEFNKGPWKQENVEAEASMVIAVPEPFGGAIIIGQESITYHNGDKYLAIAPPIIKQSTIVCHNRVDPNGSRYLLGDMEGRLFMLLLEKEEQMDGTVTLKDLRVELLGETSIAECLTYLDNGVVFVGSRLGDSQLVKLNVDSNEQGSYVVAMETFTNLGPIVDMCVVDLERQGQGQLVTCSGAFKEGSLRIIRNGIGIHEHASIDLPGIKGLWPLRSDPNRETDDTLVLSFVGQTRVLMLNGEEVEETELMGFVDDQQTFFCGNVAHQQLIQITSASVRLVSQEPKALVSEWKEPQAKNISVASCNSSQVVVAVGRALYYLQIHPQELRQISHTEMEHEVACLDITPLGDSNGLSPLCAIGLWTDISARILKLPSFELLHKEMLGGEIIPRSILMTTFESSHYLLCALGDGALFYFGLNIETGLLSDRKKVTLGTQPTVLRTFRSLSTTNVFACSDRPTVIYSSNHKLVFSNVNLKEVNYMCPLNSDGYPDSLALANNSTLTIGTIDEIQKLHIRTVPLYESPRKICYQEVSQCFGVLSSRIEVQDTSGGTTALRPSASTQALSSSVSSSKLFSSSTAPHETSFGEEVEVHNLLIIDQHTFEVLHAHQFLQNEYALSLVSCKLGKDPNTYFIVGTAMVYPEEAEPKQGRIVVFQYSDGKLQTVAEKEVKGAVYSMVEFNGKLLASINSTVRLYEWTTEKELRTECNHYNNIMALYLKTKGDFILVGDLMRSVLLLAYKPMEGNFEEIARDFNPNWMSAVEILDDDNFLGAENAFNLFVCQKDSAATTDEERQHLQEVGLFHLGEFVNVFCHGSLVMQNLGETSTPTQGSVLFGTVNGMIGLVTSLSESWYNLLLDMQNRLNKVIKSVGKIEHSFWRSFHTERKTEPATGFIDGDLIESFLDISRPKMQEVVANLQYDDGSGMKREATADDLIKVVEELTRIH
Sequence of Protein cereblon/Zinc finger protein Aiolos (Homo sapiens) (Q96SW2 whole entry, looked up): as the sequence (Q96SW2 whole entry, looked up) above
Sequence of Protein cereblon/Zinc finger protein Aiolos (Homo sapiens) (Q9UKT9 whole entry, looked up): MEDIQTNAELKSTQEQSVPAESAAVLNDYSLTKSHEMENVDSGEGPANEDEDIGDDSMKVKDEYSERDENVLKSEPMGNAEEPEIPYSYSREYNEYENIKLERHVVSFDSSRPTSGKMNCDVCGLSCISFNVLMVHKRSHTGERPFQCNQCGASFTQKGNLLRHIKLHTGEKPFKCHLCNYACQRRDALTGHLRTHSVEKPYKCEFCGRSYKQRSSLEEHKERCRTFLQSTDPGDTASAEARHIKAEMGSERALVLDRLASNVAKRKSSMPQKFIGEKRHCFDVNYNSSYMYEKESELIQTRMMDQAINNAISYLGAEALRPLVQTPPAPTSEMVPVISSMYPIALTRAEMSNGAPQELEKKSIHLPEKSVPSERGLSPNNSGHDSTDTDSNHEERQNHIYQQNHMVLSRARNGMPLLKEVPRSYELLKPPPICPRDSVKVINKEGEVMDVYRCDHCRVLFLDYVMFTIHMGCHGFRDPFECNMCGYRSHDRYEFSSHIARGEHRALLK
Sequence of Protein cereblon/Bromodomain-containing protein 4 (Homo sapiens) (Q96SW2 whole entry, looked up, other chains not shown): as the sequence (Q96SW2 whole entry, looked up) above

SMILES: Cc1c(OCC(=O)OC(C)(C)C)cccc1N1CCC(=O)NC1=O
- Kd [1]: 1.2 µM

SMILES: Nc1cccc2c1CN(C1CCC(=O)NC1=O)C2=O (stereo not given) [LENALIDOMIDE]
- remaining at 0.5 h [2]: 89%
- remaining at 4 h [3]: 62%
- remaining at 24 h, 100 µM [4]: > 99%
- remaining at 24 h, 100 µM [5]: 39%
- remaining at 2 h, 100 µM [6]: 20%

SMILES: CCNC(=O)COc1cccc(N2CCC(=O)NC2=O)c1C
- Kd [1]: 2.14 µM
- Activity [7]: inactive
- Activity [8]: inactive
- Activity [9]: inactive
- remaining at 0.5 h [2]: 100%
- remaining at 4 h [3]: 88%
- remaining at 24 h, 100 µM [4]: > 99%
- remaining at 24 h, 100 µM [5]: > 99%
- remaining at 24 h, 100 µM [10]: 95%

SMILES: CC(=O)NCCC#Cc1cccc(N2CCC(=O)NC2=O)c1C
- Kd [1]: 0.63 µM
- Activity [7]: inactive
- Activity [8]: inactive
- Activity [9]: inactive
- remaining at 0.5 h [2]: 90%
- remaining at 4 h [3]: 102%
- remaining at 24 h, 100 µM [4]: > 99%
- remaining at 24 h, 100 µM [5]: > 99%
- remaining at 24 h, 100 µM [10]: 90%

SMILES: CC(C)(C)OC(=O)NCC#Cc1cccc(N2CCC(=O)NC2=O)c1
- Kd [1]: 0.53 µM

SMILES: Cc1c(OCC(=O)N2CCCCC2)cccc1N1CCC(=O)NC1=O
- Kd [1]: 1.1 µM
- Activity [7]: inactive
- Activity [8]: inactive
- Activity [9]: inactive
- remaining at 0.5 h [2]: 85%
- remaining at 4 h [3]: 81%
- remaining at 24 h, 100 µM [4]: > 99%
- remaining at 24 h, 100 µM [5]: > 99%
- remaining at 24 h, 100 µM [10]: 95%
- Activity (MV4-11 [11]): inactive

SMILES: Cc1sc2c(c1C)C(c1ccc(Cl)cc1)=N[C@@H](CC(=O)NC1CCN(C(=O)COc3cccc(N4CCC(=O)N(C)C4=O)c3C)CC1)c1nnc(C)n1-2
- Activity [12]: inactive

SMILES: Cc1ccccc1N1CCC(=O)NC1=O
- Kd [1]: 1.24 µM

SMILES: Cc1sc2c(c1C)C(c1ccc(Cl)cc1)=N[C@@H](CC(=O)NC1CCN(C(=O)COc3cccc(N4CCC(=O)NC4=O)c3C)CC1)c1nnc(C)n1-2
- Activity (MV4-11 [13]): Active
- IC50 (MV4-11 [14]): 0.0011 µM
- Activity (MV4-11 [15]): Active
- Activity (MV4-11 [16]): Active
- viability at 10 µM (MV4-11 [17]): 3.88%
- viability at 1 µM (MV4-11 [18]): 7.3%
- viability at 0.1 µM (MV4-11 [19]): 17.1%
- viability at 0.01 µM (MV4-11 [20]): 77.2%
- Activity (MV4-11 [21]): 5.77%
- Activity (MV4-11 [22]): 0.49%
- Activity (MV4-11 [23]): 1.13%
- Activity (MV4-11 [24]): 0.32%
- Activity (MV4-11 [25]): 88.7%
- Activity (MV4-11 [26]): 43.6%
- Activity (MV4-11 [27]): 42.3%
- Activity (MV4-11 [28]): 13.4%
- Activity (MV4-11 [29]): 16.9%
- Activity (MV4-11 [30]): 48.7%
- Activity (MV4-11 [31]): 39.4%
- Activity (MV4-11 [32]): 9.13%

SMILES: Cc1c(C#CCNC(=O)OC(C)(C)C)cccc1N1CCC(=O)NC1=O
- Activity [7]: inactive
- Activity [8]: inactive
- Activity [9]: inactive
- remaining at 0.5 h [2]: 87%
- remaining at 4 h [3]: 97%
- remaining at 24 h, 100 µM [4]: > 99%
- remaining at 24 h, 100 µM [5]: > 99%
- remaining at 24 h, 100 µM [10]: 93%
